Experimental data from ChEMBL document CHEMBL1128328, “Identification of efficient pentapeptide substrates for the tyrosine kinase pp60c-src” (J Med Chem, 1995).

What was measured:
[1] = molecular target: Proto-oncogene tyrosine-protein kinase Src (Homo sapiens) (UniProt P12931); test: Incorporation of 32P into phosphopeptide product (1 mM) in pp60c-src phosphorylation assay
Method in brief: (§1)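 Human pp60c-src (baculovirus/SF9 recombinant, partially purified), 10 units in 40 µL; 138 mM MOPS pH 7.1, 0.64 mM MgCl2 (calculated free Mg2+ 0.44 mM), BSA 0.37 mg/mL, 200 µM [γ-32P]ATP, 20 µM ADP; peptide at 1 or 3 mM final; 30 min, 30 °C; acid molybdate quench; PEI-cellulose column, 1 M LiCl elution, Cerenkov counting; triplicate, no-peptide blank subtracted.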

[2] = molecular target: Proto-oncogene tyrosine-protein kinase Src (Homo sapiens) (UniProt P12931); test: Incorporation of 32P into phosphopeptide product (3 mM) in pp60c-src phosphorylation assay; method in brief: as §1
[3] = system: CC[C@H](C)[C@H](NC(C)=O)C(=O)N[C@@H](Cc1ccc(O)cc1)C(=O)NCC(=O)N[C@@H](CCC(=O)O)C(=O)N[C@@H](Cc1ccccc1)C(N)=O; test: (§2) Maximum enzyme velocity(Vmax) of peptide phosphorylation by pp60src
Method in brief: (§3)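 Same pp60c-src reaction (pH 7.1 MOPS, 200 µM [γ-32P]ATP, 20 µM ADP, 30 min, 30 °C, PEI-cellulose/Cerenkov readout). Two peptide levels, near and ~10× estimated Km (200 µM/2 mM, 25/300 µM, or 50 µM/1 mM depending on peptide). Initial velocities in 4–6 repeats per level, minus zero-time blank. Apparent values from Cornish-Bowden direct linear plot.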

[4] = system: CC[C@H](C)[C@H](NC(=O)[C@H](C)NC(=O)[C@H](CC(=O)O)NC(=O)[C@H](CCC(=O)O)NC(C)=O)C(=O)N[C@@H](Cc1ccc(O)cc1)C(N)=O; test: as §2; method in brief: as §3
[5] = system: CC[C@H](C)[C@H](NC(=O)[C@H](CCC(=O)O)NC(=O)[C@H](CCC(=O)O)NC(=O)[C@H](CCC(=O)O)NC(=O)[C@H](C)N)C(=O)N[C@@H](Cc1ccc(O)cc1)C(=O)NCC(=O)N[C@@H](CCC(=O)O)C(=O)N[C@@H](Cc1ccccc1)C(=O)N[C@@H](CCC(=O)O)C(=O)N[C@@H](C)C(=O)N[C@@H](CCCCN)C(=O)N[C@@H](CCCCN)C(=O)N[C@@H](CCCCN)C(=O)N[C@@H](CCCCN)C(=O)O; test: as §2; method in brief: as §3
[6] = system: CC[C@H](C)[C@H](NC(C)=O)C(=O)N[C@@H](Cc1ccc(O)cc1)C(=O)NCC(=O)N[C@@H](CCC(=O)O)C(=O)N[C@@H](Cc1ccccc1)C(N)=O; test: (§4) Michaelis-Menten (Km) constant for peptide phosphorylation by pp60src; method in brief: as §3
[7] = system: CC[C@H](C)[C@H](NC(=O)[C@H](C)NC(=O)[C@H](CC(=O)O)NC(=O)[C@H](CCC(=O)O)NC(C)=O)C(=O)N[C@@H](Cc1ccc(O)cc1)C(N)=O; test: as §4; method in brief: as §3
[8] = system: CC[C@H](C)[C@H](NC(=O)[C@H](CCC(=O)O)NC(=O)[C@H](CCC(=O)O)NC(=O)[C@H](CCC(=O)O)NC(=O)[C@H](C)N)C(=O)N[C@@H](Cc1ccc(O)cc1)C(=O)NCC(=O)N[C@@H](CCC(=O)O)C(=O)N[C@@H](Cc1ccccc1)C(=O)N[C@@H](CCC(=O)O)C(=O)N[C@@H](C)C(=O)N[C@@H](CCCCN)C(=O)N[C@@H](CCCCN)C(=O)N[C@@H](CCCCN)C(=O)N[C@@H](CCCCN)C(=O)O; test: as §4; method in brief: as §3

Compound | CPM x1000 [1] | CPM x1000 [2] | also measured
CC[C@H](C)[C@H](NC(=O)[C@H](CCC(=O)O)NC(=O)[C@H](CCC(=O)O)NC(=O)[C@H](CCC(=O)O)NC(=O)[C@H](C)N)C(=O)N[C@@H](Cc1ccc(O)cc1)C(=O)NCC(=O)N[C@@H](CCC(=O)O)C(=O)N[C@@H](Cc1ccccc1)C(=O)N[C@@H](CCC(=O)O)C(=O)N[C@@H](C)C(=O)N[C@@H](CCCCN)C(=O)N[C@@H](CCCCN)C(=O)N[C@@H](CCCCN)C(=O)N[C@@H](CCCCN)C(=O)O | 702 | – | –
Ac-DAEYA-NH2 | – | 23.4 | –
Ac-EDAIY-NH2 | 403 | – | –
Ac-EGTYG-NH2 | 63.5 | 89.5 | –
Ac-IYGEF-NH2 | 497 | – | –
Proto-oncogene tyrosine-protein kinase Src (Homo sapiens) (from UniProt P12931) | – | – | Vmax [3]: 1.02 µM/min/mg; Vmax [4]: 1.86 µM/min/mg; Vmax [5]: 3.06 µM/min/mg; Km [6]: 368 µM; Km [7]: 880 µM; Km [8]: 100 µM

Now from value to compound, other results behind:

CPM x1000 [1] | CPM x1000 [2] | Compound | also measured
– | 28.5 | Ac-EDAEYA-NH2 | –
– | 120 | Ac-GEGTYGV-NH2 | –
– | 80.3 | H-RRLIEDAEYAARG-OH | –
